Several values for one entry are separate records, joined by “and”; a condition that tells them apart may be missing. Identical values can stand only once.
System: Fibroblast
Assay: Multiplex assay against human fibroblast
Assay type: toxicity, cell-based
In short: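 Live cells carried four stains from seeding: Hoechst33342, BioTracker Green Microtubule Cytoskeleton Dye, MitoTracker Red and Annexin V Alexa Fluor 680. They were imaged on a CQ1 microscope at 37°C and 5% CO2 after compound addition. Using CellPathfinder machine-learning gating, cells were split into Hoechst high-intensity objects or normal cells, normal cells into healthy, pyknosed or fragmented nuclei, and pyknosed cells into mitotic or apoptotic; tubulin, mitochondrial-mass and membrane-permeability phenotypes are per cents of healthy-nucleus cells.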

[1] = 12 h, 1 µM, compound concentration 1 uM
[2] = 12 h, 10 µM, compound concentration 10 uM
[3] = 24 h, 1 µM, compound concentration 1 uM
[4] = 24 h, 10 µM, compound concentration 10 uM
[5] = 48 h, 1 µM, compound concentration 1 uM
[6] = 48 h, 10 µM, compound concentration 10 uM

Cc1ccc(F)cc1C(=O)Nc1ccc(C(=O)N2Cc3cccn3Cc3ccccc32)c(Cl)c1 [LIXIVAPTAN]
Population Apoptotic (%) [1]: 40% and 50%
Population Fragmented Nuclei (%) [1]: 11% and 30%
Population Healthy Nuclei (%) [1]: 73% and 47%
Population Hoechst High Intensity Objects (%) [1]: 5% and 3%
Population Membrane Permeable-Phenotype (%) [1]: 0% and 1%
Population Mitochondria Different-Phenotype (%) [1]: 3% and 9%
Population Mitotic Cells (%) [1]: 59% and 50%
Population Normal (%) [1]: 94% and 96%
Population Pyknosed Nuclei (%) [1]: 15% and 21%
Population Tubulin-Different-Phenotype (%) [1]: 28% and 38%
Total Cell Count [1]: 186 and 117
Population Apoptotic (%) [2]: 34% and 31%
Population Fragmented Nuclei (%) [2]: 18% and 27%
Population Healthy Nuclei (%) [2]: 58% and 46%
Population Hoechst High Intensity Objects (%) [2]: 0% and 5%
Population Membrane Permeable-Phenotype (%) [2]: 2% and 6%
Population Mitochondria Different-Phenotype (%) [2]: 5% and 10%
Population Mitotic Cells (%) [2]: 65% and 68%
Population Normal (%) [2]: 99% and 94%
Population Pyknosed Nuclei (%) [2]: 23% and 25%
Population Tubulin-Different-Phenotype (%) [2]: 62% and 72%
Total Cell Count [2]: 137 and 179
Population Apoptotic (%) [3]: 50% and 32%
Population Fragmented Nuclei (%) [3]: 12% and 33%
Population Healthy Nuclei (%) [3]: 73% and 43%
Population Hoechst High Intensity Objects (%) [3]: 1% and 3%
Population Membrane Permeable-Phenotype (%) [3]: 1% and 5%
Population Mitochondria Different-Phenotype (%) [3]: 0% and 5%
Population Mitotic Cells (%) [3]: 50% and 67%
Population Normal (%) [3]: 98% and 96%
Population Pyknosed Nuclei (%) [3]: 14% and 23%
Population Tubulin-Different-Phenotype (%) [3]: 33% and 52%
Total Cell Count [3]: 172 and 126
Population Apoptotic (%) [4]: 25% and 51%
Population Fragmented Nuclei (%) [4]: 19% and 26%
Population Healthy Nuclei (%) [4]: 63% and 51%
Population Hoechst High Intensity Objects (%) [4]: 0% and 5%
Population Membrane Permeable-Phenotype (%) [4]: 2% and 11%
Population Mitochondria Different-Phenotype (%) [4]: 8% and 12%
Population Mitotic Cells (%) [4]: 75% and 48%
Population Normal (%) [4]: 99% and 94%
Population Pyknosed Nuclei (%) [4]: 17% and 22%
Population Tubulin-Different-Phenotype (%) [4]: 63% and 82%
Total Cell Count [4]: 142 and 174
Population Apoptotic (%) [5]: 63% and 50%
Population Fragmented Nuclei (%) [5]: 18% and 37%
Population Healthy Nuclei (%) [5]: 68% and 40%
Population Hoechst High Intensity Objects (%) [5]: 8% and 0%
Population Membrane Permeable-Phenotype (%) [5]: 0% and 4%
Population Mitochondria Different-Phenotype (%) [5]: 3% and 11%
Population Mitotic Cells (%) [5]: 36% and 50%
Population Normal (%) [5]: 91% and 99%
Population Pyknosed Nuclei (%) [5]: 13% and 21%
Population Tubulin-Different-Phenotype (%) [5]: 28% and 53%
Total Cell Count [5]: 181 and 111
Population Apoptotic (%) [6]: 70% and 73%
Population Fragmented Nuclei (%) [6]: 25% and 36%
Population Healthy Nuclei (%) [6]: 62% and 51%
Population Hoechst High Intensity Objects (%) [6]: 2% and 5%
Population Membrane Permeable-Phenotype (%) [6]: 0% and 6%
Population Mitochondria Different-Phenotype (%) [6]: 13%
Population Mitotic Cells (%) [6]: 29% and 26%
Population Normal (%) [6]: 97% and 94%
Population Pyknosed Nuclei (%) [6]: 11%
Population Tubulin-Different-Phenotype (%) [6]: 69% and 78%
Total Cell Count [6]: 149 and 170

— ChEMBL document CHEMBL5724801, “EUbOPEN Chemogenomics Library - Multiplex” (2024)
